The values that follow come from ChEMBL document CHEMBL1135666, “Adenosine 5'-O-(1-boranotriphosphate) derivatives as novel P2Y(1) receptor agonists” (J Med Chem, 2002).

One data set is filed under the species Bos taurus. The data set is described as follows: Kinetic parameter Vmax value for Bovine spleen NTPDase1 hydrolysis. In kind it is ADME. The conditions noted are these: cattle. Put shortly:
(§1)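 Semipurified bovine spleen particulate NTPDase1 (about 1 μg protein), preincubated 3 min at 37 °C in 8 mM CaCl2, 5 mM tetramisole, 50 mM imidazole, 50 mM Tris pH 7.5. The reaction was started with substrate at 10–100 μM and stopped after 7 min with malachite green to read Pi release. Apparent Km and Vmax came from a Woolf–Augustinson–Hofstee plot; assays were run in triplicate.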

A further data set has as its system NTPDase1. The data set is described as follows: Kinetic parameter Km value for Bovine spleen NTPDase1 hydrolysis. In kind it is ADME, Bos taurus. As to conditions: cattle. In outline: as §1
In a further data set the target is P2Y purinoceptor 1 (Rattus norvegicus, UniProt P49651). Description: Agonists activity was evaluated by release of [Ca2+] release of HEK 293 cells stably transfected with rat-brain P2Y purinoceptor 1 (P2Y1-R). In kind it is functional, cell-based, HEK293. In outline: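 HEK293 cells stably expressing rat brain P2Y1 receptor, grown on coverslips, loaded 30 min with 2 μM Fura 2-AM in HEPES-buffered saline pH 7.4. Continuous superfusion with 35 °C HBS containing varying nucleotide concentrations. Single-cell fluorescence at 340/380 nm excitation, 500 nm emission. EC50 from concentration–response of ΔF340/F380, averaged over 60–100 cells; at least three separate experiments; ATP as reference.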
Sequence of P2Y purinoceptor 1 (P49651 whole entry, the tested form may be a part): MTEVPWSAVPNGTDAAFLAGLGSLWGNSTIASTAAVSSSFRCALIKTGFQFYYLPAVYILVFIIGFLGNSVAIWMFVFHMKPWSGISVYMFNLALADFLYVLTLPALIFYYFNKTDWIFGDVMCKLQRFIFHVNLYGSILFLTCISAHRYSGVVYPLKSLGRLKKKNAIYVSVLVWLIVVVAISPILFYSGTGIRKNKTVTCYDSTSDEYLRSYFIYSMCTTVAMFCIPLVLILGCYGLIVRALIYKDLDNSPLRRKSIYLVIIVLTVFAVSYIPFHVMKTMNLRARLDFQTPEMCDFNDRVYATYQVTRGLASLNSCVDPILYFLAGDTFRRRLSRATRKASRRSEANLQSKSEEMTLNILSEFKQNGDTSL

A further data set is described as follows: Half life was determined. As to conditions: pH 1.4, 37 °C.
Data set [1] can be described thus: Half life was determined. The data set is classed as ADME. In outline: (§2)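 ³¹P NMR follow-up of hydrolysis at 37 °C. At pH 7.4 the diastereoisomeric mixture (tetrasodium salt) was held in Tris-HCl buffer and recorded for 3 weeks at 1–3 day intervals; hydrolysis came from Pγ (−7.5 ppm) versus inorganic phosphate (1.7 ppm) integrals. At pH 1.4 the sample was in KCl/HCl buffer with D2O, recorded for 17 h every 0.5 h; Pβ intensity versus time was fit to pseudo-first-order kinetics.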

A short description of data set [2]: Hydrolysis rate constant was determined. The data set is classed as ADME. Put shortly:
as §2

SMILES strings stand for the structures. pEC50: −log10 of the molar value.

A word on the Vmax: it is the top rate of the reaction or transport when substrate is in excess. As a reminder, the Km is the substrate concentration at which the rate is half of its maximum. For `Nc1ncnc2c1ncn2[C@@H]1O[C@H](COP(=O)([O-])OP(=O)([O-])OP(=O)([O-])[O-])[C@@H](O)[C@H]1O.[Na+].[Na+].[Na+].[Na+]`, in the data set filed under Bos taurus, the Vmax stood at 2.4 µmol/min/mg. Besides, in the data set on NTPDase1, the Km was 15.9 µM.
For `Nc1nc(Cl)nc2c1ncn2[C@@H]1O[C@H](COP(=O)([O-])OP(=O)([O-])OP(=O)([O-])[O-])[C@@H](O)[C@H]1O.[Na+].[Na+].[Na+].[Na+]` the same measures were 1.9 µmol/min/mg and 12.9 µM.
Broadly, the pEC50 is the EC50 on a negative log10 scale, so that one unit is a factor of ten. A higher pEC50 goes with a low EC50. As a reminder, the half-life is how long it takes for the measured level to halve. Regarding `[BH3-]P(=O)(OC[C@H]1O[C@@H](n2cnc3c(N)nc(SC)nc32)[C@H](O)[C@@H]1O)OP(=O)([O-])OP(=O)([O-])[O-].[Na+].[Na+].[Na+].[Na+]` (stereo partly drawn), the maximal velocity (Vmax) in the data set listed under Bos taurus came to 0.89 µmol/min/mg. In addition, in the data set on NTPDase1, the Michaelis constant (Km) was found to be 17.4 µM. In addition, the pEC50 on P2Y purinoceptor 1 is 8.59. The same compound showed a half-life in the data set “Half life was determined” of 5.9 h.
`[BH3-]P(=O)(OC[C@H]1O[C@@H](n2cnc3c(N)ncnc32)[C@H](O)[C@@H]1O)OP(=O)([O-])OP(=O)([O-])[O-].[Na+].[Na+].[Na+].[Na+]` (stereo partly drawn): the Vmax in the data set listed under Bos taurus stood at 0.78 µmol/min/mg. Besides, in the data set with NTPDase1, the Michaelis-Menten constant (Km) is 13.8 µM. The pEC50 at P2Y purinoceptor 1 was 6.70.
For `CSc1nc(N)c2ncn([C@@H]3O[C@H](COP(=O)([O-])OP(=O)([O-])OP(=O)([O-])[O-])[C@@H](O)[C@H]3O)c2n1.[Na+].[Na+].[Na+].[Na+]` the same measures were 1.9 µmol/min/mg, 62 µM and 9.00.
For `[BH3-]P(=O)(OC[C@H]1O[C@@H](n2cnc3c(N)nc(Cl)nc32)[C@H](O)[C@@H]1O)OP(=O)([O-])OP(=O)([O-])[O-].[Na+].[Na+].[Na+].[Na+]` (stereo partly drawn), the Vmax in the data set filed under Bos taurus was 0.88 µmol/min/mg. For the same compound, the Km in the data set on NTPDase1 came to 7.2 µM. The compound further yielded a half-life in data set [1] of 2.7 h. For the same compound, the Hydrolysis rate constant in data set [2] is 7.2e-05 s⁻¹.
